Values after ≈ are worked out from the molar mass of the structure shown. Active and inactive are the calls of the source. The rule behind the calls is not given here.
Legend:
Human alphaherpesvirus 1 [1] = assay: Antiviral activity against Herpesvirus 1 123 infected in Swiss mouse assessed as increase in survival at 52 mg/kg/day, ip; type: functional, organism-based
How it was run: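 Encephalitis induced in 18-20-g Swiss mice by intracerebral LD₇₅ of herpes virus type 1 strain 123. Drug given intraperitoneally b.i.d. ×9 starting 4 h post-inoculation at 104, 52 or 26 mg/kg/day, with saline controls. Survivors/total compared by Fisher's exact test; survival time compared by t test.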

Human alphaherpesvirus 1 [2] = assay: Antiviral activity against Herpesvirus 1 123 infected in Swiss mouse assessed as increase in survival at MTD, ic administered as single dose 6 hrs post infection relative to control; type: functional, organism-based
How it was run: (§1)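 18-20-g Swiss mice inoculated intracerebrally with an LD₇₅ of herpes virus type 1 strain 123 to induce encephalitis. One intracerebral drug treatment given 6 h after virus inoculation. Survivors counted against untreated infected controls.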

[3] = Cytotoxicity against human KB cells after 72 hrs; type: cell-based
Mus musculus = assay: Toxicity in Swiss mouse assessed as weight loss at 52 mg/kg/day, ip; type: organism-based; set-up: route intraperitoneal; settings: in vivo
How it was run: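 Uninfected toxicity-control Swiss mice (18-20 g) dosed intraperitoneally b.i.d. ×9 at 104 or 52 mg/kg/day, in parallel with the infected groups. Body weight and survivors/total recorded.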

Human alphaherpesvirus 2 = assay: Antiviral activity against Herpesvirus 2 infected in human KB cells assessed as virus-induced cytopathic effect after 72 hrs; type: functional, organism-based
How it was run: (§2)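 KB (human nasopharyngeal carcinoma) monolayers, 18-24 h old, infected with 320 CCID₅₀ of herpes virus type 1 or type 2. Compound added within 15 min at half-log dilutions from 1000 to 1 μg/ml. Incubated 72 h at 37°. CPE scored microscopically 0-4. Virus rating is the summed (virus control − treated) CPE differences across drug levels, halved at levels showing partial toxicity.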

Vaccinia virus = assay: Antiviral activity against Vaccinia virus infected in human KB cells assessed as virus-induced cytopathic effect after 72 hrs; type: functional, organism-based; settings: Orthopoxvirus vaccinia
Human alphaherpesvirus 1 [4] = assay: Antiviral activity against Herpesvirus 1 infected in human KB cells assessed as virus-induced cytopathic effect after 72 hrs; type: functional; settings: Human alphaherpesvirus 1, 72 h; how it was run: as §2
Human alphaherpesvirus 1 [5] = assay: Antiviral activity against Herpesvirus 1 123 infected in Swiss mouse assessed as increase in survival at 0.31 to 1.25 mg/kg, ic administered as single dose 6 hrs post infection relative to control; type: functional, organism-based; how it was run: as §1
[6] = Therapeutic index, ratio of MTD for Swiss mouse to MID for Herpesvirus 1 123 infected in Swiss mouse; settings: read-out: TI
How it was run: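 Therapeutic index = maximum tolerated dose / minimum inhibitory dose, based on survivors/total among treated infected mice. The ic regimen was a single MTD dose at 6 h post-inoculation. The ip regimen was b.i.d. ×9 from 4 h. Uninfected toxicity controls were run alongside.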

Human alphaherpesvirus 1 [7] = assay: Antiviral activity against Herpesvirus 1 123 infected in Swiss mouse assessed as increase in survival time at 26 mg/kg/day, ip relative to control; type: functional, organism-based
How it was run: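 Dosed intraperitoneally b.i.d. for 9 days, starting 4 h after virus inoculation. Infected animals were compared with saline controls. Survival time was assessed by t test.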

Compound	Activity (Human alphaherpesvirus 1 [1])	Activity (Human alphaherpesvirus 1 [2])	MCC at 72 h [3] [µg/mL]	Activity (Mus musculus)	Activity (Human alphaherpesvirus 2)	Activity (Vaccinia virus)	MIC (Human alphaherpesvirus 1 [4]) [µg/mL]	Activity (Human alphaherpesvirus 1 [5])	selectivity ratio [6]	Survival (Human alphaherpesvirus 1 [7])
Nc1nc2c(ncn2[C@@H]2O[C@@H]3COP(=O)(O)O[C@@H]3[C@H]2O)c(=O)[nH]1	Active	Active	32	Toxic	Active	inactive	32 (≈ 92.7 µM)	Active	≥ 4	Active
Nc1ncnc2c1ncn2[C@@H]1O[C@H](CO)[C@@H](O)[C@@H]1O [VIDARABINE]		Active	3.2		Active	Active	3.2 (≈ 12 µM)			
Nc1nc2c(ncn2[C@@H]2O[C@H](CO)[C@H](O)[C@H]2O)c(=O)[nH]1			10							
Nc1nc(O)c2ncn([C@@H]3O[C@H](COP(=O)(O)O)[C@H](O)[C@H]3O)c2n1		Active	3.2		Active	inactive	10 (≈ 27.5 µM)			
Nc1nc(O)c2ncn([C@@H]3O[C@H](CO)[C@H](O)[C@H]3O)c2n1		Active			Active	inactive	10 (≈ 35.3 µM)			
